ChEMBL document CHEMBL2375228, “4-Bromo-2-(piperidin-1-yl)thiazol-5-yl-phenyl methanone (12b) inhibits Na+/K(+)-ATPase and Ras oncogene activity in cancer cells” (Eur J Med Chem, 2013)
pIC50: −log10 of the molar value. Values belong to the molecule of their own block, whether it stands above or below them. Active and inactive are the calls of the source. No cut-off for these calls is given here.

How the values were obtained:
[1] = test system: Hs 683; assay: Selectivity index for NMRI mouse astrocytes over human Hs683 cells
[2] = test system: MCF7; assay: Cytotoxicity against human MCF7 cells after 72 hrs by MTT assay; assay type: functional, cell-based; settings: MCF7, 72 h
How it was run: (§1)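 Cells grown in RPMI with 10% heat-inactivated fetal calf serum and exposed to compound for 72 h. Overall growth read by MTT colorimetric assay; IC50 derived from it. Six replicates per condition.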

[3] = test system: A549; assay: Ratio of perillyl alcohol IC50 to compound IC50 for human A549 cells; assay type: functional
[4] = test system: A549; assay: Cytotoxicity against human A549 cells after 72 hrs by MTT assay; assay type: functional, cell-based; settings: A549, 72 h; how it was run: as §1
[5] = test system: SK-MEL-28; assay: Ratio of perillyl alcohol IC50 to compound IC50 for human SK-MEL-28 cells; assay type: functional
[6] = Selectivity index for human U373 cells over NMRI mouse astrocytes; design: species or system U-373MG ATCC
[7] = Ratio of perillyl alcohol IC50 to compound IC50 for human U373 cells; assay type: functional, U-373MG ATCC
[8] = Growth inhibition of NMRI mouse astrocytes after 72 hrs by MTT assay; assay type: cell-based; settings: Astrocyte
[9] = test system: Hs 683; assay: Ratio of perillyl alcohol IC50 to compound IC50 for human Hs683 cells; assay type: functional
[10] = Cytotoxicity against human U373 cells after 72 hrs by MTT assay; assay type: functional, cell-based, U-373MG ATCC; settings: U373 MG; how it was run: as §1
[11] = Growth inhibition of NMRI mouse astrocytes at 30 to 300 uM after 72 hrs by MTT assay; assay type: cell-based, Astrocyte; settings: read-out: GI
How it was run: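 Mouse astrocyte primocultures were plated in uncoated T25 flasks for 72 h, medium was changed and cells grown to confluence. Tested at 0, 30, 60 and 300 µM by MTT colorimetric assay.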

[12] = test system: MCF7; assay: Ratio of perillyl alcohol IC50 to compound IC50 for human MCF7 cells; assay type: functional
[13] = Chemical stability of the compound in RPMI culture medium after 72 hrs by mass spectroscopic analysis; assay type: physicochemical
How it was run: (§2)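 5 mM DMSO stock diluted 100-fold in water or RPMI and held at 37 °C for 72 h. Samples infused into ESI-QTOF MS (positive mode, scan 110–950 m/z) with FA 0.2%-MeOH 50:50 as solvent.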

[14] = test system: Hs 683; assay: Cytostatic activity against human Hs683 cells at 40 uM after 48 to 72 hrs by videomicroscopic analysis relative to control; assay type: functional
How it was run: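 Hs683 glioma cells, untreated or at 40 µM, filmed by computer-assisted phase-contrast videomicroscopy over 72 h, one image every 4 min (1080 images), in triplicate. Growth rate = cell count in last image / first image. GGR index = treated ratio / control ratio.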

[15] = test system: PC-3; assay: Cytotoxicity against human PC3 cells after 72 hrs by MTT assay; assay type: functional, cell-based; settings: PC-3, 72 h; how it was run: as §1
[16] = test system: SK-MEL-28; assay: Cytotoxicity against human SK-MEL-28 cells after 72 hrs by MTT assay; assay type: functional, cell-based; settings: SK-MEL-28, 72 h; how it was run: as §1
[17] = Cytotoxicity against human Hs683 cells after 72 hrs by MTT assay; assay type: functional, cell-based; settings: Hs 683, 72 h; how it was run: as §1
[18] = Chemical stability of the compound in water after 72 hrs by mass spectroscopic analysis; assay type: physicochemical; settings: buffer; how it was run: as §2
[19] = species: Cavia porcellus; assay: Inhibition of guinea pig brain Na+/K+-ATPase at 1 mM preincubated for 10 mins measured after 30 mins relative to control
[20] = test system: PC-3; assay: Ratio of perillyl alcohol IC50 to compound IC50 for human PC3 cells; assay type: functional
[21] = test system: Hs 683; assay: Inhibition of RAS oncogene activity in human Hs683 cells at 2 mM after 5 to 29 mins by ELISA; assay type: cell-based; settings: in the assay text read “5 to 20 mins” for “5 to 29 mins”
How it was run: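 Hs683 glioma cells treated with 2 mM for 5 and 20 min, lysed, 100 µg protein used. GTP-Ras captured by GST-Raf-RBD and detected with H-Ras antibody, HRP secondary and chemiluminescence.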

[22] = test system: Hs 683; assay: Inhibition of RAS oncogene activity in human Hs683 cells at 40 uM after 30 seconds by ELISA relative to control; assay type: cell-based
How it was run: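 Hs683 glioma cells exposed 30 s at 40 µM, lysed on ice for 15 min, 100 µg protein used. Active Ras captured on GST-Raf-RBD glutathione plate, detected with H-Ras primary and HRP secondary antibodies, read by chemiluminescence. Compared with untreated cells.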

[23] = species: Cavia porcellus; assay: Inhibition of guinea pig kidney Na+/K+-ATPase-mediated K+-activated-p-nitrophenylphosphatase activity
How it was run: (§3)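 Purified guinea pig brain or kidney Na+/K+-ATPase preparations; K+-activated p-nitrophenylphosphatase activity = total activity minus basal activity, with basal measured by replacing KCl with 1 mM ouabain. Mean ± SEM of 3 experiments.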

[24] = species: Cavia porcellus; assay: Uncompetitive inhibition of purified guinea pig brain Na+/K+-ATPase by double reciprocal plot analysis in presence of ATP; assay type: tissue-based
[25] = species: Cavia porcellus; assay: Non competitive inhibition of guinea pig kidney Na+/K+-ATPase by double reciprocal plot analysis in presence of K+
[26] = Inhibition of guinea pig brain Na+/K+-ATPase alpha2 preincubated for 10 mins measured after 30 mins; design: species or system Cavia porcellus
[27] = species: Cavia porcellus; assay: Uncompetitive inhibition of purified guinea pig kidney Na+/K+-ATPase by double reciprocal plot analysis in presence of ATP
[28] = Inhibition of guinea pig kidney Na+/K+-ATPase alpha1 preincubated for 10 mins measured after 30 mins; design: species or system Cavia porcellus
[29] = species: Cavia porcellus; assay: Inhibition of guinea pig kidney Na+/K+-ATPase at 1 mM preincubated for 10 mins measured after 30 mins relative to control
[30] = species: Cavia porcellus; assay: Inhibition of guinea pig kidney Na+/K+-ATPase alpha1 preincubated for 10 mins measured after 30 mins relative to POH
[31] = Inhibition of guinea pig brain Na+/K+-ATPase alpha3 preincubated for 10 mins measured after 30 mins; design: species or system Cavia porcellus
[32] = test system: Hs 683; assay: Inhibition of RAS oncogene activity in human Hs683 cells 40 uM after 30 seconds by ELISA relative to POH; assay type: cell-based
[33] = species: Cavia porcellus; assay: Inhibition of ouabain-insensitive Mg++ATPase in guinea pig kidney homogenate at 0.1 to 1mM; assay type: tissue-based
How it was run: (§4)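 Brain and kidney homogenates in 110 mM NaCl, 20 mM KCl, 5 mM MgCl2, 50 mM Tris-HCl pH 7.6 with 5 mM ATP; 10 min preincubation at 37 °C, 30 min reaction. Ouabain-insensitive Mg++ATPase activity measured with 3.6 mM ouabain across 0.1–1.0 mM compound.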

[34] = species: Cavia porcellus; assay: Non competitive inhibition of guinea pig brain Na+/K+-ATPase by double reciprocal plot analysis in presence of Na+; assay type: tissue-based
[35] = species: Cavia porcellus; assay: Inhibition of guinea pig brain Na+/K+-ATPase-mediated K+-activated-p-nitrophenylphosphatase activity; how it was run: as §3
[36] = species: Cavia porcellus; assay: Inhibition of ouabain-insensitive Mg++ATPase in guinea pig brain homogenate at 0.1 to 1mM; assay type: tissue-based; how it was run: as §4
[37] = species: Cavia porcellus; assay: Non competitive inhibition of guinea pig kidney Na+/K+-ATPase by double reciprocal plot analysis in presence of Na+
[38] = species: Cavia porcellus; assay: Non competitive inhibition of guinea pig brain Na+/K+-ATPase by double reciprocal plot analysis in presence of K+; assay type: tissue-based
[39] = Inhibition of Na+/K+-ATPase in guinea pig kidney homogenate preincubated for 10 mins measured after 30 mins; assay type: tissue-based, Cavia porcellus
[40] = Inhibition of Na+/K+-ATPase in guinea pig whole brain homogenate preincubated for 10 mins measured after 30 mins; assay type: tissue-based, Cavia porcellus

Stability [13]: Stable
Stability [18]: Stable
inhibition [19]: > 50%
Compound: O=C(c1ccccc1)c1sc(N2CCCCC2)nc1Cl
Selectivity Index [1]: >5
pIC50 [2]: 4.25
Ratio IC50 [3]: 10
pIC50 [4]: 4.39
Ratio IC50 [5]: 10
Selectivity Index [6]: >5
Ratio IC50 [7]: 10
pIC50 [8]: < 3.52
Ratio IC50 [9]: 10
pIC50 [10]: 4.02
inhibition at 72 h, up to 300 µM [11]: < 50%
Ratio IC50 [12]: 10
Activity [14]: 40%
pIC50 [15]: 4.16
pIC50 [16]: 4.04
pIC50 [17]: 4.44
Ratio IC50 [20]: 10

Compound: C=C(C)[C@@H]1CC=C(CO)CC1 [PERILLYL ALCOHOL]
pIC50 [2]: < 3.00
pIC50 [4]: < 3.00
pIC50 [10]: < 3.00
pIC50 [15]: < 3.00
pIC50 [16]: < 3.00
pIC50 [17]: < 3.00
inhibition [21]: Active

Compound: O=C(c1ccccc1)c1sc(N2CCCC2)nc1Br
pIC50 [2]: 4.16
pIC50 [4]: 4.01
pIC50 [10]: < 4.00
pIC50 [15]: < 4.00
pIC50 [16]: < 4.00
pIC50 [17]: < 4.00

Compound: CC(=O)c1sc(N2CCOCC2)nc1Cl
pIC50 [2]: 4.06
pIC50 [4]: < 4.00
pIC50 [10]: 4.08
pIC50 [15]: < 4.00
pIC50 [16]: < 4.00
pIC50 [17]: < 4.00

Compound: CCOC(=O)c1sc(N2CCCC2)nc1Cl
pIC50 [2]: 4.10
pIC50 [4]: 4.21
pIC50 [10]: < 4.00
pIC50 [15]: 4.11
pIC50 [16]: 4.09
pIC50 [17]: 4.27

Compound: N#Cc1sc(N2CCCC2)nc1Cl
pIC50 [2]: 4.00
pIC50 [4]: < 4.00
pIC50 [10]: < 4.00
pIC50 [15]: < 4.00
pIC50 [16]: < 4.00
pIC50 [17]: < 4.00

Compound: COC(=O)c1sc2nc(N3CCCC3)sc2c1C
pIC50 [2]: 4.25
pIC50 [4]: 4.07
pIC50 [10]: 4.05
pIC50 [15]: < 4.00
pIC50 [16]: < 4.00
pIC50 [17]: 4.04

inhibition [23]: inactive
inhibition [24]: Active
inhibition [25]: Active
pIC50 [26]: 3.60
inhibition [27]: Active
pIC50 [28]: 3.26
inhibition [29]: > 50%
Ratio [30]: 3
Stability [13]: Unstable
pIC50 [31]: 3.60
inhibition [33]: inactive
inhibition [34]: Active
inhibition [35]: Active
inhibition [36]: inactive
inhibition [37]: Active
Stability [18]: Unstable
inhibition [19]: > 50%
inhibition [38]: Active
pIC50 [39]: 3.26
pIC50 [40]: 3.46
Compound: O=C(c1ccccc1)c1sc(N2CCCCC2)nc1Br
Selectivity Index [1]: >5
pIC50 [2]: 4.46
inhibition [22]: > 50%
Ratio IC50 [3]: 10
pIC50 [4]: 4.32
Ratio IC50 [5]: 10
Selectivity Index [6]: >5
Ratio IC50 [7]: 10
pIC50 [8]: < 3.52
Ratio IC50 [9]: 10
pIC50 [10]: 4.11
inhibition at 72 h, up to 300 µM [11]: < 50%
Ratio IC50 [12]: 10
Activity [14]: 40%
Ratio [32]: 40
pIC50 [15]: 4.21
pIC50 [16]: 4.04
pIC50 [17]: 4.42
Ratio IC50 [20]: 10

Compound: COC(=O)c1sc2nc(SC)sc2c1C
pIC50 [2]: 4.16
pIC50 [4]: 4.11
pIC50 [10]: 4.04
pIC50 [15]: 4.05
pIC50 [16]: < 4.00
pIC50 [17]: 4.10
